Assay [1] concerns the target Mitochondrial complex I; NADH oxidoreductase (Bos taurus, UniProt P25708+P52505). As to the kind of experiment: Inhibition of NADH oxidase activity. Format: protein-complex assay. The procedure, abridged:
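Beef-heart submitochondrial particles (sonicated frozen-thawed mitochondria), preactivated with 300 µM NADH, assayed at 22 °C in 50 mM potassium phosphate pH 7.4, 1 mM EDTA (0.28 nM complex I). Aerobic oxidation of 75 µM NADH with no added quinone, followed at 340 nm. Ethanolic compound added cumulatively, 5 min on ice per step, ethanol ≤2%. IC50 is the final concentration giving 50% inhibition.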

For assay [2], the target named is Mitochondrial complex I; NADH oxidoreductase (Bos taurus) (UniProt P25708+P52505). As to the kind of experiment: Relative potency of inhibition of NADH oxidase (IC50); 4-dehydroxy-4-hydroxylimonorolliniastatin-1 as standard. Type of assay: protein-complex assay. The procedure, abridged:
(§1)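 Derived value: the compound's NADH oxidase IC50 expressed relative to that of the reference acetogenin. The oxidase assay used NADH-activated beef heart submitochondrial particles (0.28 nM complex I) oxidising 75 µM NADH aerobically without added quinone, at 22 °C and pH 7.4. Inhibitor was added stepwise with 5 min incubations on ice, and NADH decrease was followed at 340 nm.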

Assay [3] in a line: Inhibition of NADH decylubiquinone (DB) oxidoreductase activity. More on the design: species or system Bos taurus. The procedure, abridged:
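Beef heart submitochondrial particles from sonicated frozen-thawed mitochondria, NADH-activated (300 µM) at 0.5 mg·mL⁻¹. Assay at 22 °C in 50 mM K phosphate pH 7.4, 1 mM EDTA, 0.28 nM complex I, with 75 µM NADH, 30 µM decylubiquinone, 2 µM antimycin and 2 mM KCN. Inhibitor titrated as ethanolic additions (5 min on ice each). NADH loss read at 340 nm; IC50 taken at 50% inhibition.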

Assay [4] can be described thus: Ratio of IC50 of DB to that of NADH oxidase. The procedure, abridged:
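Ratio of two IC50 values measured on NADH-activated beef heart submitochondrial particles (0.28 nM complex I, 22 °C, pH 7.4 phosphate/EDTA). The numerator IC50 comes from NADH:decylubiquinone oxidoreductase (75 µM NADH, 30 µM DB, plus antimycin and cyanide). The denominator IC50 comes from aerobic NADH oxidase (75 µM NADH, no added quinone). Both activities were read at 340 nm.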

Assay [5] is described as follows: Percent of relative potency by NADH oxidase assay. The procedure, abridged:
as §1

Chain of Mitochondrial complex I; NADH oxidoreductase (P25708 21-464 limits assumed, other chains not shown): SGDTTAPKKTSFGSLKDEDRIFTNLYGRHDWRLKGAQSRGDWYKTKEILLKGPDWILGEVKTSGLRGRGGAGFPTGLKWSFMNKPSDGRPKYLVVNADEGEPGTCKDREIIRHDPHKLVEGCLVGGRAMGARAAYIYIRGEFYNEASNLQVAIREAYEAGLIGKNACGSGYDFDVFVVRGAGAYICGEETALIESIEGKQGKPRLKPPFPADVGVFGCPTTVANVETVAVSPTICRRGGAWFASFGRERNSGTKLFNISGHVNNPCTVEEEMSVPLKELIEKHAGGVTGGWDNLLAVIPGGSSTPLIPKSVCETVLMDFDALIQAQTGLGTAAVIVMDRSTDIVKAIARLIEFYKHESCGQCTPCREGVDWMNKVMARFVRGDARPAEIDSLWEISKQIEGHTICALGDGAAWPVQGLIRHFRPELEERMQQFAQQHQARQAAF

A word on the IC50: it is the concentration at which inhibition is half-maximal. The low end stands for inhibition by little substance, the high end for a need for much substance. `CCCCCC(CCCC[C@H](OS(C)(=O)=O)[C@H]1CC[C@H]([C@H]2CC[C@H]([C@@H](CCCCCCCCCCCCC3=C[C@H](C)OC3=O)OS(C)(=O)=O)O2)O1)OS(C)(=O)=O` (stereo partly specified): the IC50 was 2.9 nM in assay [1] and 64 nM in assay [3]. In assay [2], this molecule showed a Relative potency of 12. In assay [4], the Ratio came to 22.
Consider `CCCCCCCCCC[C@H](OS(C)(=O)=O)[C@H]1CC[C@@H]([C@@H]2CC[C@H]([C@@H](CCCCCCCCCC[C@H](CC3=C[C@H](C)OC3=O)OS(C)(=O)=O)OS(C)(=O)=O)O2)O1`, for which the IC50 is 1.68 nM in assay [1] and 438 nM in assay [3]. The molecule also came in with a Relative potency in assay [5] of 6.7. Further, in assay [4], the Ratio was determined as 260.
Regarding `CCCCCCCCCC[C@H](O)[C@H]1CC[C@H]([C@H]2CC[C@H]([C@H](O)CCCCC(=O)CCCCCCCC3=C[C@H](C)OC3=O)O2)O1` [GUANACONE], the IC50 in assay [1] was found to be 1.52 nM; in assay [3] it was 2.1 nM. This molecule came in with a Relative potency in assay [2] of 6.1. In addition, the Ratio in assay [4] turned out to be 1.4.
Consider `CCCCCCCCCC[C@H](O)[C@H]1CC[C@H]([C@H]2CC[C@H]([C@H](O)CCCCCCCCCCCCC3=C[C@H](C)OC3=O)O2)O1` [BULLANIN], for which the IC50 was 0.32 nM in assay [1] and 0.44 nM in assay [3]. The Relative potency in assay [2] came out at 1.3; in assay [5], 78.1. The Ratio in assay [4] came out at 1.4.
For `CCCCCCCCCC[C@H](O)[C@H]1CC[C@@H]([C@@H]2CC[C@H]([C@H](O)CCCCCCCC[C@@H](O)CC3=C[C@H](C)OC3=O)O2)O1`, the IC50 is 0.33 nM in assay [1] and 0.83 nM in assay [3]. Also, the Relative potency in assay [2] came to 1.3; in assay [5], 75.8. Besides, the Ratio in assay [4] is 2.5.
Turning to `CCCCCC[C@H](CCC[C@@H](N=[N+]=[N-])[C@H]1CC[C@H]([C@H]2CC[C@H]([C@H](CCCCCCCCCCCCC3=C[C@H](C)OC3=O)N=[N+]=[N-])O2)O1)N=[N+]=[N-]`, the values for the 50% inhibitory concentration (IC50) in assay [1] and in assay [3] were 18 nM and 315 nM, respectively. The molecule also showed a Relative potency in assay [2] of 72. Further, the Ratio in assay [4] came to 17.
For `CCCCCCCCCCC(=O)[C@H]1CC[C@H]([C@H]2CC[C@H](C(=O)CCCCC(=O)CCCCCCCC3=C[C@H](C)OC3=O)O2)O1`, the concentration for half-maximal inhibition (IC50) stood at 1.65 nM in assay [1] and 2.5 nM in assay [3]. The molecule also yielded a Relative potency in assay [2] of 6.6. Moreover, the Ratio in assay [4] came to 1.5.
With `CCCCCCCCCC[C@H](O)[C@H]1CC[C@@H]([C@@H]2CC[C@H]([C@H](O)CCCCCCCCCC[C@@H](O)CC3=C[C@H](C)OC3=O)O2)O1` [rolliniastatin-1], the IC50 amounted to 0.6 nM in assay [1] and 0.74 nM in assay [3]. The Relative potency turned out to be 2.4 in assay [2] and 41.7 in assay [5]. In addition, the Ratio in assay [4] was 1.2.
For `CCCCCCCCCC/C(=N\O)[C@H]1CC[C@@H]([C@@H]2CC[C@H]([C@H](O)CCCCCCCCCC/C(CC3=C[C@H](C)OC3=O)=N\O)O2)O1`, in that order: 0.34 nM, 0.39 nM, 1.4, 73.5 and 1.1.
For `CCCCCCCCCC[C@H](O)[C@H]1CC[C@H]([C@H]2CC[C@H]([C@H](O)CCCC/C(CCCCCCCC3=C[C@H](C)OC3=O)=N\O)O2)O1`, in that order: 0.34 nM, 0.67 nM, 1.4, 73.5 and 2.
As for `CCCCCC[C@@H](CCC[C@H](OS(C)(=O)=O)[C@H]1CC[C@H]([C@H]2CC[C@H]([C@@H](CCCCCCCCCCCCC3=C[C@H](C)OC3=O)OS(C)(=O)=O)O2)O1)OS(C)(=O)=O`, the IC50 came to 14.1 nM in assay [1] and 2040 nM in assay [3]. The Relative potency in assay [2] was found to be 56. The Ratio in assay [4] was 144.
For `CCCCCCCCCCC(=O)[C@H]1CC[C@@H]([C@@H]2CC[C@H]([C@H](O)CCCCCCCCCCC(=O)CC3=C[C@H](C)OC3=O)O2)O1`, the IC50 in assay [1] turned out to be 0.34 nM; in assay [3] it was 0.6 nM. Besides, the results for the Relative potency in assay [2] and in assay [5] were 1.4 and 73.5, respectively. In addition, the Ratio in assay [4] stood at 1.8.
In the case of `CCCCCCCCCC[C@H](O)[C@H]1CC[C@@H]([C@@H]2CC[C@H]([C@H](O)CCCCCCCCCC/C(CC3=C[C@H](C)OC3=O)=N\O)O2)O1`, the concentration for half-maximal inhibition (IC50) in assay [1] turned out to be 0.25 nM; in assay [3] it was 0.29 nM. Also, the Relative potency came out at 1 in assay [2] and 100 in assay [5]. The Ratio in assay [4] was 1.1.
For `CCCCCCC(=O)CCC[C@H](O)[C@H]1CC[C@H]([C@H]2CC[C@H]([C@H](O)CCCCCCCCCCCCC3=C[C@H](C)OC3=O)O2)O1`, in that order: 0.65 nM, 1.3 nM, 2.6, 38.5 and 1.9.
For the molecule `CCCCC[C@H](O)CCCC[C@H](O)[C@H]1CC[C@H]([C@H]2CC[C@H]([C@H](O)CCCCCCCCCCCCC3=C[C@H](C)OC3=O)O2)O1` [MOTRILIN], the results for the IC50 in assay [1] and in assay [3] were 0.41 nM and 0.81 nM, respectively. Also, the Relative potency in assay [2] stood at 1.6; in assay [5] it was 61. Also, the Ratio in assay [4] turned out to be 2.
Taken in the same sequence, the figures for `CCCCCCCCCC[C@H](O)[C@H]1CC[C@H]([C@H]2CC[C@H]([C@H](O)CCCCC(O)CCCCCCCC3=C[C@H](C)OC3=O)O2)O1` (stereo partly specified) were 0.95 nM, 1.9 nM, 3.8, 26.3 and 2.
Taken in the same sequence, the figures for `CCCCCC/C(CCC[C@H](O)[C@H]1CC[C@H]([C@H]2CC[C@H]([C@H](O)CCCCCCCCCCCCC3=C[C@H](C)OC3=O)O2)O1)=N\O` were 0.74 nM, 0.9 nM, 3, 33.8 and 1.2.
As to `CCCCCC(CCCC[C@H](OC(C)=O)[C@H]1CC[C@H]([C@H]2CC[C@H]([C@@H](CCCCCCCCCCCCC3=C[C@H](C)OC3=O)OC(C)=O)O2)O1)OC(C)=O` (stereo partly specified), the half-maximal inhibitory concentration (IC50) was determined as 2.1 nM in assay [1] and 248 nM in assay [3]. In assay [2], this molecule displayed a Relative potency of 8.4. The Ratio in assay [4] was determined as 118.
As to `CCCCCCCCCC[C@H](O)[C@H]1CC[C@@H]([C@@H]2CC[C@H]([C@H](O)CCCCCCCCCCC(=O)CC3=C[C@H](C)OC3=O)O2)O1`, the results for the IC50 in assay [1] and in assay [3] were 0.42 nM and 0.45 nM, respectively. Further, the Relative potency in assay [2] was found to be 1.7; in assay [5] it was 59.5. The Ratio in assay [4] came to 1.1.
In the case of `CCCCCC[C@@H](CCC[C@H](OC(C)=O)[C@H]1CC[C@H]([C@H]2CC[C@H]([C@@H](CCCCCCCCCCCCC3=C[C@H](C)OC3=O)OC(C)=O)O2)O1)OC(C)=O`, the IC50 in assay [1] was 5 nM; in assay [3], 2940 nM. Besides, in assay [2], the Relative potency was found to be 20. The Ratio in assay [4] was 587.
Consider `CCCCCCCCCC[C@@H](O)[C@@H]1CC[C@@H]([C@@H]2CC[C@@H]([C@H](O)CCCCCCCCCC(O)CC3=CC(C)OC3=O)O2)O1` (stereo partly specified) [BULLATACIN], for which the IC50 in assay [1] amounted to 0.51 nM; in assay [3] it was 0.61 nM. For the same molecule, the values for the Relative potency in assay [2] and in assay [5] were 2 and 49, respectively. Moreover, the Ratio in assay [4] amounted to 1.2.
Take `CCCCCCCCCC[C@H](OC(C)=O)[C@H]1CC[C@@H]([C@@H]2CC[C@H]([C@@H](CCCCCCCCCC[C@H](CC3=C[C@H](C)OC3=O)OC(C)=O)OC(C)=O)O2)O1`: the IC50 in assay [1] was found to be 1.46 nM; in assay [3], 1890 nM. The Relative potency in assay [2] stood at 5.8. In addition, the Ratio in assay [4] was 1300.
Turning to `CCCCCC[C@H](O)CCC[C@H](O)[C@H]1CC[C@H]([C@H]2CC[C@H]([C@H](O)CCCCCCCCCCCCC3=C[C@H](C)OC3=O)O2)O1` [SQUAMOCIN], the IC50 in assay [1] was 0.59 nM; in assay [3], 0.77 nM. For the same molecule, the results for the Relative potency in assay [2] and in assay [5] were 2.4 and 42.3, respectively. For the same molecule, in assay [4], the Ratio turned out to be 1.3.

These data come from ChEMBL document CHEMBL1133548, “Semisynthesis of antitumoral acetogenins: SAR of functionalized alkyl-chain bis-tetrahydrofuranic acetogenins, specific inhibitors of mitochondrial complex I” (J Med Chem, 2000).
